The source of these data is ChEMBL document CHEMBL3352312, “Synthesis of linear and cyclic guazatine derivatives endowed with antibacterial activity” (Bioorg Med Chem Lett, 2014).

SMILES strings stand for the structures.

One assay relates to Streptococcus pyogenes. The experiment in a line: Antibacterial activity against Streptococcus pyogenes ATCC 12344 after 16 to 18 hrs by microbroth dilution method. The assay is classed as functional. Put shortly: (§1)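 Broth microdilution in Mueller–Hinton broth following CLSI recommendations. Strains came from ATCC or CCUG collections or the authors' clinical isolates. Compounds were dissolved in DMSO as a 100 mg/ml stock and then diluted in culture medium. Inoculum was 5 × 10⁴ CFU/well. MIC was read after 16–18 h incubation at 35–37 °C.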
On the technique in general: In broth dilution the organism is exposed to a series of concentrations in liquid medium.
A word on the MIC: it is the lowest concentration that inhibits growth of the organism. For `C=C(C)CNC(=N)NCCCCCCCCNCCCCCCCCNC(=N)N.O=C(O)C(F)(F)F.O=C(O)C(F)(F)F.O=C(O)C(F)(F)F`, the lowest concentration to inhibit growth (MIC) was 16 µg/mL.
Take `N=C(NCCCCCCCCN1CCCCCCCCNC(=N)NC1=O)NCC1CC1.O=C(O)C(F)(F)F.O=C(O)C(F)(F)F`: 32 µg/mL was the least that counted as inhibitory (MIC).
The compound `N=C(NCCCCCCCCN1CCCCCCCCNC(=N)NC1=O)NCC1CCC1.O=C(O)C(F)(F)F.O=C(O)C(F)(F)F` gave a minimum inhibitory concentration (MIC) of 2 µg/mL.
The same measure, in the same setting: to `N=C(N)NCCCCCCCCNCCCCCCCCNC(=N)NCc1ccccc1.O=C(O)C(F)(F)F.O=C(O)C(F)(F)F.O=C(O)C(F)(F)F` belongs 1 µg/mL.

The next assay relates to Elizabethkingia meningoseptica. The experiment in a line: Antibacterial activity against Elizabethkingia meningoseptica CCUG 4310 after 16 to 18 hrs by microbroth dilution method. The assay is classed as functional. Put shortly:
as §1
The compound `C=C(C)CNC(=N)NCCCCCCCCNCCCCCCCCNC(=N)N.O=C(O)C(F)(F)F.O=C(O)C(F)(F)F.O=C(O)C(F)(F)F` had an MIC above 256 µg/mL.
As for `N=C(NCCCCCCCCN1CCCCCCCCNC(=N)NC1=O)NCC1CCC1.O=C(O)C(F)(F)F.O=C(O)C(F)(F)F`, the MIC was determined as 256 µg/mL.

Another assay concerns Acinetobacter baumannii. The assay is described as follows: Antibacterial activity against Acinetobacter baumannii ATCC 17978 after 16 to 18 hrs by microbroth dilution method. The assay is classed as functional. Put shortly: as §1
`C=C(C)CNC(=N)NCCCCCCCCNCCCCCCCCNC(=N)N.O=C(O)C(F)(F)F.O=C(O)C(F)(F)F.O=C(O)C(F)(F)F` returned an MIC above 256 µg/mL.
On the same count and under the same terms, the same measure for `N=C(NCCCCCCCCN1CCCCCCCCNC(=N)NC1=O)NCC1CC1.O=C(O)C(F)(F)F.O=C(O)C(F)(F)F`: 64 µg/mL.
Same read-out and setting: to `N=C(NCCCCCCCCN1CCCCCCCCNC(=N)NC1=O)NCC1CCC1.O=C(O)C(F)(F)F.O=C(O)C(F)(F)F` belongs 32 µg/mL; to `N=C(N)NCCCCCCCCNCCCCCCCCNC(=N)NCc1ccccc1.O=C(O)C(F)(F)F.O=C(O)C(F)(F)F.O=C(O)C(F)(F)F`, 64 µg/mL.

The next assay has as its system Aeromonas hydrophila. The assay is described as follows: Antibacterial activity against Aeromonas hydrophila ATCC 7966 after 16 to 18 hrs by microbroth dilution method. The assay is classed as functional. The method, boiled down: as §1
Compound `C=C(C)CNC(=N)NCCCCCCCCNCCCCCCCCNC(=N)N.O=C(O)C(F)(F)F.O=C(O)C(F)(F)F.O=C(O)C(F)(F)F` registered a minimum inhibitory concentration (MIC) above 256 µg/mL.
Compound `N=C(NCCCCCCCCN1CCCCCCCCNC(=N)NC1=O)NCC1CCC1.O=C(O)C(F)(F)F.O=C(O)C(F)(F)F` registered an MIC of 64 µg/mL.
Regarding `N=C(N)NCCCCCCCCNCCCCCCCCNC(=N)NCc1ccccc1.O=C(O)C(F)(F)F.O=C(O)C(F)(F)F.O=C(O)C(F)(F)F`, the minimal inhibitory concentration (MIC) worked out at 64 µg/mL.

A further assay concerns Enterococcus faecalis. The assay is described as follows: Antibacterial activity against Enterococcus faecalis ATCC 19433 after 16 to 18 hrs by microbroth dilution method. In kind it is functional. The method, boiled down:
as §1
In turn, `C=C(C)CNC(=N)NCCCCCCCCNCCCCCCCCNC(=N)N.O=C(O)C(F)(F)F.O=C(O)C(F)(F)F.O=C(O)C(F)(F)F` returned an MIC of 256 µg/mL.
On the same count and under the same terms, the same measure for `N=C(NCCCCCCCCN1CCCCCCCCNC(=N)NC1=O)NCC1CC1.O=C(O)C(F)(F)F.O=C(O)C(F)(F)F`: 32 µg/mL; for `N=C(NCCCCCCCCN1CCCCCCCCNC(=N)NC1=O)NCC1CCC1.O=C(O)C(F)(F)F.O=C(O)C(F)(F)F`: 8 µg/mL.
In turn, `N=C(N)NCCCCCCCCNCCCCCCCCNC(=N)NCc1ccccc1.O=C(O)C(F)(F)F.O=C(O)C(F)(F)F.O=C(O)C(F)(F)F` gave an MIC of 16 µg/mL.

Another assay deals with Bacillus subtilis. The assay is described as follows: Antibacterial activity against Bacillus subtilis ATCC 6633 after 16 to 18 hrs by microbroth dilution method. In kind it is functional. The method, boiled down: as §1
In turn, `C=C(C)CNC(=N)NCCCCCCCCNCCCCCCCCNC(=N)N.O=C(O)C(F)(F)F.O=C(O)C(F)(F)F.O=C(O)C(F)(F)F` came in with an MIC of 64 µg/mL.
The same measure, in the same setting: the same measure for `N=C(NCCCCCCCCN1CCCCCCCCNC(=N)NC1=O)NCC1CC1.O=C(O)C(F)(F)F.O=C(O)C(F)(F)F`: 4 µg/mL; for `N=C(NCCCCCCCCN1CCCCCCCCNC(=N)NC1=O)NCC1CCC1.O=C(O)C(F)(F)F.O=C(O)C(F)(F)F`: 4 µg/mL.
In turn, `N=C(N)NCCCCCCCCNCCCCCCCCNC(=N)NCc1ccccc1.O=C(O)C(F)(F)F.O=C(O)C(F)(F)F.O=C(O)C(F)(F)F` had an MIC of 4 µg/mL.

For the next assay, the system named is Pseudomonas aeruginosa. The experiment in a line: Antibacterial activity against Pseudomonas aeruginosa ATCC 27853 after 16 to 18 hrs by microbroth dilution method. In kind it is functional. Put shortly:
as §1
Consider `C=C(C)CNC(=N)NCCCCCCCCNCCCCCCCCNC(=N)N.O=C(O)C(F)(F)F.O=C(O)C(F)(F)F.O=C(O)C(F)(F)F`, for which the MIC was above 256 µg/mL.
The same measure, in the same setting: to `N=C(NCCCCCCCCN1CCCCCCCCNC(=N)NC1=O)NCC1CC1.O=C(O)C(F)(F)F.O=C(O)C(F)(F)F` belongs above 256 µg/mL; to `N=C(NCCCCCCCCN1CCCCCCCCNC(=N)NC1=O)NCC1CCC1.O=C(O)C(F)(F)F.O=C(O)C(F)(F)F`, above 256 µg/mL; to `N=C(N)NCCCCCCCCNCCCCCCCCNC(=N)NCc1ccccc1.O=C(O)C(F)(F)F.O=C(O)C(F)(F)F.O=C(O)C(F)(F)F`, 64 µg/mL.

The test system of the next assay is Escherichia coli. The experiment in a line: Antibacterial activity against Escherichia coli CCUGT after 16 to 18 hrs by microbroth dilution method. In kind it is functional. The method, boiled down:
as §1
Regarding `C=C(C)CNC(=N)NCCCCCCCCNCCCCCCCCNC(=N)N.O=C(O)C(F)(F)F.O=C(O)C(F)(F)F.O=C(O)C(F)(F)F`, the MIC worked out at 128 µg/mL.
The compound `N=C(NCCCCCCCCN1CCCCCCCCNC(=N)NC1=O)NCC1CCC1.O=C(O)C(F)(F)F.O=C(O)C(F)(F)F` yielded an MIC of 64 µg/mL.
`N=C(N)NCCCCCCCCNCCCCCCCCNC(=N)NCc1ccccc1.O=C(O)C(F)(F)F.O=C(O)C(F)(F)F.O=C(O)C(F)(F)F`: the MIC turned out to be 8 µg/mL.

A further assay concerns Staphylococcus epidermidis. The assay is described as follows: Antibacterial activity against Staphylococcus epidermidis ATCC 14990 after 16 to 18 hrs by microbroth dilution method. In kind it is functional. The method, boiled down:
as §1
`C=C(C)CNC(=N)NCCCCCCCCNCCCCCCCCNC(=N)N.O=C(O)C(F)(F)F.O=C(O)C(F)(F)F.O=C(O)C(F)(F)F` showed an MIC of 64 µg/mL.
The same measure, in the same setting: to `N=C(NCCCCCCCCN1CCCCCCCCNC(=N)NC1=O)NCC1CC1.O=C(O)C(F)(F)F.O=C(O)C(F)(F)F` belongs 8 µg/mL.
For the compound `N=C(NCCCCCCCCN1CCCCCCCCNC(=N)NC1=O)NCC1CCC1.O=C(O)C(F)(F)F.O=C(O)C(F)(F)F`, the MIC came out at 4 µg/mL.
`N=C(N)NCCCCCCCCNCCCCCCCCNC(=N)NCc1ccccc1.O=C(O)C(F)(F)F.O=C(O)C(F)(F)F.O=C(O)C(F)(F)F` registered a minimal inhibitory concentration (MIC) of 4 µg/mL.

The test system of another assay is Klebsiella pneumoniae. The experiment in a line: Antibacterial activity against Klebsiella pneumoniae ATCC 13833 after 16 to 18 hrs by microbroth dilution method. The assay is classed as functional. Put shortly: as §1
With `C=C(C)CNC(=N)NCCCCCCCCNCCCCCCCCNC(=N)N.O=C(O)C(F)(F)F.O=C(O)C(F)(F)F.O=C(O)C(F)(F)F`, inhibition of growth (MIC) required 256 µg/mL.
Still for that read-out and setting: the same measure for `N=C(NCCCCCCCCN1CCCCCCCCNC(=N)NC1=O)NCC1CC1.O=C(O)C(F)(F)F.O=C(O)C(F)(F)F`: 128 µg/mL.
The same measure, in the same setting: to `N=C(NCCCCCCCCN1CCCCCCCCNC(=N)NC1=O)NCC1CCC1.O=C(O)C(F)(F)F.O=C(O)C(F)(F)F` belongs 32 µg/mL; to `N=C(N)NCCCCCCCCNCCCCCCCCNC(=N)NCc1ccccc1.O=C(O)C(F)(F)F.O=C(O)C(F)(F)F.O=C(O)C(F)(F)F`, 16 µg/mL.
